From publication PMC4291883 (Asian Journal of Andrology, 2014)
“Also recorded” adds a separate entry of the source. Residues, ends and D or L forms follow the SMILES beside them.

Columns and labels:
[1] = test system: intracavernous pressure in anesthetized rats; test: Monitoring of intracavernous pressure; type: in vivo, male Wistar rats; details: for ICP effect compared with U-II and/or P5U (in words): comparison between the peptides; for effect on ICP / penile erection (in words): lowest dose
How it was run: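 Male Wistar rats (200–250 g) under i.p. urethane (1 g kg−1); carotid catheter records systemic pressure; 26-gauge needle through right crus into the cavernosal space records ICP; injections via the other crus. Test compound given at 0.03, 0.1, 0.3 and 1 nmol in 50 μl saline, next dose ≥5 min after return to baseline; ACh 5 nmol ends each run. Read-outs are ΔICP (mmHg) and AUC (mmHg × s); mean ± s.e.m., 5–7 experiments; ANOVA with Bonferroni post-test.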

[2] = molecular target: T1, rat thoracic aorta (Rattus norvegicus, UniProt P49684); details: comparison of U-II, P5U and UPG84
T1 sequence (P49684 1-386): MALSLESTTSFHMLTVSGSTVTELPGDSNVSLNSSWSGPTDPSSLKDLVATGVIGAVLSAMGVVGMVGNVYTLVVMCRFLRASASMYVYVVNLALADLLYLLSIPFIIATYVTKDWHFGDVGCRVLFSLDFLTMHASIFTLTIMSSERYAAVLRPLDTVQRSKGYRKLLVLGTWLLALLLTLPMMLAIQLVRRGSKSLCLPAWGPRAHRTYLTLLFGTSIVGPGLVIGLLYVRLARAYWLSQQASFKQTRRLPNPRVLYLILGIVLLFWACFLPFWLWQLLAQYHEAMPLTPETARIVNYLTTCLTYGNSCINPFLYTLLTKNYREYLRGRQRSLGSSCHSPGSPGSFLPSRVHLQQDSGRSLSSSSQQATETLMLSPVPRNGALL
How it was run: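 Thoracic aorta from male Wistar rats (200–250 g) killed under anaesthesia was cut helically into two parallel strips and the endothelium rubbed off. Strips were held in bicarbonate salt solution at 37°C gassed with 95% O2/5% CO2, 5 mN load, isotonic recording. After 60 min equilibration they were checked with noradrenaline 1 μmol l−1 and re-equilibrated 60 min. Cumulative concentration-response curves were fitted by sigmoidal regression; EC50 expressed as pD2 (−log EC50).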

[3] = test system: vascular smooth muscle; details: cited from earlier work
[4] = test system: human corpus cavernosum strips; details: cited from earlier work
[5] = test system: intracavernous pressure in rats; details: intracavernous administration in rats; cited from earlier work

Compound | increase in ICP, area under the curve ([1]; 0.1 nmol intracavernous, 50 μl saline, urethane anesthesia, mean ± s.e.m., n = 7) [mmHg × s] | ICP effect compared with U-II 0.3 nmol (in words) ([1]; 0.1 nmol intracavernous, compared with U-II at 0.3 nmol per rat) | ICP effect compared with U-II and/or P5U (in words) ([1]; 0.03–1 nmol intracavernous) | delta of increase in ICP (in words) ([1]; 0.03–1 nmol intracavernous, delta in mmHg) | effect on ICP (in words) ([1]; doses of 0.1, 0.3 and 1 nmol intracavernous) | effect on ICP / penile erection (in words) ([1]; 0.03 nmol intracavernous) | agonist activity / potency (in words) [2] | ICP effect compared with P5U 1 nmol (in words) ([1]; 0.03 nmol intracavernous, compared with P5U at 1 nmol) | ICP effect compared with highest dose of U-II, 1 nmol (in words) ([1]; 0.03 nmol intracavernous, compared with U-II at 1 nmol) | vasoconstrictor potency (in words) [3] | relaxation of human corpus cavernosum (in words) [4] | ICP effect (in words) ([1]; 0.1 nmol intracavernous) | ICP increase (in words) [5]
CC(C)[C@H](NC(=O)[C@@H]1CSSC(C)(C)[C@H](NC(=O)[C@@H](N)CC(=O)O)C(=O)N[C@@H](Cc2ccccc2)C(=O)N[C@@H](Cc2c[nH]c3ccccc23)C(=O)N[C@@H](CCCCN)C(=O)N[C@@H](Cc2ccc(O)cc2)C(=O)N1)C(=O)O [P5U, H-Asp-c[Pen-Phe-Trp-Lys-Tyr-Cys]-Val-OH] (HELM PEPTIDE1{D.[Pen].F.W.K.Y.C.V}$PEPTIDE1,PEPTIDE1,2:R3-7:R3$$$V2.0) | 73.95 ± 7.312 | comparable to the effect elicited by U-II at a dose of 0.3 nmol; also recorded: not statistically different from the effect elicited by U-II at a dose of 0.3 nmol per rat | elicited a significant increase in ICP as compared to U-II | displays the same profile of the area under the curve | significantly raises ICP | did not affect the ICP | higher activity (pD2) when compared to the endogenous ligand U-II |  |  |  |  |  | 
CC(C)[C@H](NC(=O)[C@@H]1CSSC(C)(C)[C@H](NC(=O)[C@@H](N)CC(=O)O)C(=O)N[C@@H](Cc2ccccc2)C(=O)N[C@H](Cc2c[nH]c3ccccc23)C(=O)N[C@@H](CCCN)C(=O)N[C@@H](Cc2ccc(N)cc2)C(=O)N1)C(=O)O [UPG84, H-Asp-c[Pen-Phe-DTrp-Orn-(pNH2) Phe-Cys]-Val-OH] (HELM PEPTIDE1{D.[Pen].F.[dW].[Orn].[Nc1ccc(C[C@H](N[*:1])C(=O)[*:2])cc1].C.V}$PEPTIDE1,PEPTIDE1,2:R3-7:R3$$$V2.0) |  |  | caused a significant increase in ICP compared to the endogenous ligand, U-II, and to P5U; also recorded: even more effective than P5U |  |  | induced a prominent penile erection in rat; also recorded: elicited a marked increase in ICP, expressed as area, compared with vehicle | showed the highest activity compared with the endogenous ligand, U-II, or P5U; also recorded: more potent than U-II or P5U | comparable to the penile erection induced by P5U at the dose of 1 nmol | showed an effect similar to the highest dose of U-II (1 nmol); also recorded: comparable profile to that elicited by the highest dose of U-II (1 nmol); also recorded: comparable to the highest tested dose of U-II (1 nmol) |  |  |  | 
CC(C)[C@H](NC(=O)[C@@H]1CSSC[C@H](NC(=O)[C@H](CC(=O)O)NC(=O)[C@@H]2CCCN2C(=O)[C@@H](NC(=O)[C@@H](N)CCC(=O)O)[C@@H](C)O)C(=O)N[C@@H](Cc2ccccc2)C(=O)N[C@@H](Cc2c[nH]c3ccccc23)C(=O)N[C@@H](CCCCN)C(=O)N[C@@H](Cc2ccc(O)cc2)C(=O)N1)C(=O)O [U-II, H-Glu-Thr-Pro-Asp-c[Cys-Phe-Trp-Lys-Tyr-Cys]-Val-OH] |  |  |  |  |  |  |  |  |  | most potent vasoconstrictor compound identified | relaxes human corpus cavernosum strips in endothelium-and NO-dependent manner | already detectable | dose-dependent increase in intracavernous pressure (ICP)
